Assay results taken from ChEMBL document CHEMBL1141102, “Structure-activity studies of peptides from the "hot-spot" region of human CD2 protein: development of peptides for immunomodulation” (2005).
Where a SMILES comes first, the peptide text is derived from it. Bridges are numbered along the chain shown (N, C = ends). [ ]: non-standard residue; d: D form. The star is where a group is joined. Pen = CC(C)(S)[C@H](N)C(=O)O; Acm = CC(=O)NC*

Target: T1, Lymphocyte function-associated antigen 3 (Homo sapiens) (UniProt P19256)
T1 sequence (whole entry): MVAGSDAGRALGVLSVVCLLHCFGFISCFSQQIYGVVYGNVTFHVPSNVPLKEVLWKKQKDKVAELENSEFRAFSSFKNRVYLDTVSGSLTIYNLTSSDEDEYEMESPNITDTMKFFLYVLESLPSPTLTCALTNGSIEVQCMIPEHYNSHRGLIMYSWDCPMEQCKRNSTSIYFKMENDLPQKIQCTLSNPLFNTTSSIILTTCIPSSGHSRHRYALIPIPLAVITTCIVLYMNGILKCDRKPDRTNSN
Test: Percent inhibition of E-rossette formation in sheep red blood cells at 200 uM on incubation with T-cells; range 5-15%
Assay type: functional, cell-based
Conditions: Ovis aries
How it was run: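 Sheep RBCs treated with AET at 37 °C for 15 min, used as 0.5% suspension. Peptide serially diluted in PBS, incubated with the SRBCs at 37 °C for 30 min, then Jurkat cells (2×10^6 cells/mL) added for 15 min. Cells pelleted and held at 4 °C for 1 h. Rosettes counted by hemocytometer on at least 200 cells; percent inhibition; mean of three independent experiments.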

Row | Molecule | inhibition [%]
1 | H-SIYDTKGKNVLE-NH2 | 15

Test system: not listed separately
Test: Percent inhibition of CD58 and CD2 interaction in caco-2 and Jurkat cell adhesion assay at 90 uM
Assay type: functional
Conditions: Homo sapiens
How it was run: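 Confluent Caco-2 monolayers (passages 50–60, human CD58) preincubated with peptide in MEM-α at 37 °C for 30 min. Jurkat cells (CD2), loaded with 2 μM BCECF at 37 °C for 1 h, then added at 1×10^6 cells/well for 45 min at 37 °C. Nonadherent cells washed off with PBS; bound cells lysed in 2% Triton X-100/0.2 N NaOH. Background-corrected fluorescence read; percent inhibition; mean of three experiments.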

Row | Molecule | inhibition at 90 µM [%]
2 | CC(=O)NCSC[C@H](NC(=O)[C@H](Cc1ccccc1)NC(=O)[C@@H](NC(=O)[C@H](CCC(=O)O)NC(=O)[C@H](CCCCN)NC(=O)[C@H](CCC(=O)O)NC(=O)[C@H](CCCCN)NC(=O)[C@H](CCCN=C(N)N)NC(=O)[C@H](Cc1ccccc1)NC(=O)[C@H](CCC(N)=O)NC(=O)[C@H](C)NC(=O)[C@@H](N)C(C)(C)SCNC(C)=O)[C@@H](C)O)C(=O)O (H-[Pen](Acm)AQFRKEKETFC(Acm)-OH) | 25
3 | H-SIYDTKGKNVLE-NH2 | 25
4 | C[C@@H](O)[C@@H]1NC(=O)[C@@H](CC(=O)O)NC(=O)[C@H](Cc2ccc(O)cc2)NC(=O)[C@@H](CCCCN)NC(=O)CNC(=O)[C@@H](CCCCN)NC1=O | 20
5 | NCCCC[C@@H]1NC(=O)[C@@H](CCC(=O)O)NC(=O)[C@H](CCCCN)NC(=O)[C@@H](CCCN=C(N)N)NC(=O)[C@H](Cc2ccccc2)NC(=O)[C@@H](CCC(=O)O)NC1=O | 25
6 | CC[C@H](C)[C@@H]1NC(=O)[C@@H](N)C(C)(C)SSC[C@@H](C(=O)O)NC(=O)[C@H](CC(C)C)NC(=O)[C@H](C(C)C)NC(=O)[C@H](CC(N)=O)NC(=O)[C@H](CCCCN)NC(=O)CNC(=O)[C@H](CCCCN)NC(=O)[C@H]([C@@H](C)O)NC(=O)[C@H](CC(=O)O)NC(=O)[C@H](Cc2ccc(O)cc2)NC1=O | 50
7 | C[C@@H]1NC(=O)[C@@H](N)C(C)(C)SSC[C@@H](C(=O)O)NC(=O)[C@H](Cc2ccccc2)NC(=O)[C@H]([C@@H](C)O)NC(=O)[C@H](CCC(=O)O)NC(=O)[C@H](CCCCN)NC(=O)[C@H](CCC(=O)O)NC(=O)[C@H](CCCCN)NC(=O)[C@H](CCCN=C(N)N)NC(=O)[C@H](Cc2ccccc2)NC(=O)[C@H](CCC(N)=O)NC1=O (H-[Pen]AQFRKEKETFC-OH; disulfide 1-12) | 50
